Experimental data of several laboratories.
Each line is one published result; the experiments were not run side by side. pEC50, pIC50, pKd, pKi: −log10 of the molar value.
CNR2: Cannabinoid receptor 2 (CNR2, Homo sapiens, UniProt P34972)
Ribonuclease H1: Ribonuclease H1 (Homo sapiens, UniProt O60930)
F10: Coagulation factor X (F10, Homo sapiens, UniProt P00742)

SMILES	target	read-out	action	method	notes	endpoint	value
CC(C)(NC(=O)c1nn(CCCCC#N)c2ccccc12)c1cccc(C(N)=O)c1	CNR2	ligand displacement		radioligand	cell membranes	pKi	6.11
CCCCCc1ccccc1C/C=C\C/C=C\C/C=C\CCCC(=O)N[C@H](C)CO	CNR2	β-arrestin recruitment	agonist			pEC50	6.36
CCCCCn1nc(C(=O)NC(C)(C)c2cccc(C(N)=O)c2)c2ccccc21	CNR2	ligand displacement		radioligand	cell membranes	pKi	6.60
CCCCC/C=C\C/C=C\C/C=C\Cc1ccccc1CCCC(=O)N[C@H](C)CO	CNR2	β-arrestin recruitment	agonist			pEC50	7.83
O=c1c(-c2ccccc2)c(O)c2cc(-c3cccc(-c4ccccc4)c3)cnc2n1O	Ribonuclease H1	enzyme activity	inhibitor			pIC50	< 5.00
CC(C)(NC(=O)c1nn(CCCCCF)c2ccccc12)c1cccc(C(N)=O)c1	CNR2	ligand displacement		radioligand	cell membranes	pKi	6.89
CCCCC/C=C\[C@H](C)/C=C\C/C=C\Cc1ccccc1CCCC(=O)N[C@H](C)CO	CNR2	cAMP	agonist			pEC50	6.12
N=C(N)NCCC[C@H](NC(=O)[C@H](Cc1ccccc1)NC(=O)[C@H](CCC(N)=O)NC(=O)OCc1ccccc1)C(=O)c1nccs1	F10	cell-free assay				pKi	7.80
CC(C)(NC(=O)c1nn(Cc2ccc(C#N)cc2)c2ccccc12)c1cccc(C(N)=O)c1	CNR2	ligand displacement		radioligand	cell membranes	pKi	6.54
CCOC(=O)N[C@@H](CCCNC(=N)N)C(=O)N[C@@H](CCC(N)=O)C(=O)N[C@@H](Cc1ccccc1)C(=O)N[C@@H](CCCNC(=N)N)C(=O)c1nc2ccccc2s1	F10	cell-free assay				pKi	7.82
c1cncc([C@@H]2CCCN2)c1	Neuronal acetylcholine receptor; alpha2/beta2 (Rattus norvegicus, UniProt P12389+P12390)	cell-free assay		radioligand		pKi	7.06
CCCC[C@H](NC(C)=O)C(=O)N[C@H]1CC(=O)NCCCC[C@@H](C(=O)N2CCC[C@@H]2C(=O)N[C@@H](C(=O)N2CCC[C@@H]2C(N)=O)C(C)C)NC(=O)[C@H](Cc2c[nH]c3ccccc23)NC(=O)[C@H](CCCNC(=N)N)NC(=O)[C@@H](Cc2ccccc2)NC(=O)[C@@H]2CCCN2C1=O	Melanocortin receptor 5 (MC5R, Homo sapiens, UniProt P33032)	cAMP	agonist			pEC50	9.41
Cc1ccc(NC(=O)c2c(Nc3ccccc3)[nH]c(=O)n(O)c2=O)cc1	Ribonuclease H1	enzyme activity	inhibitor			pIC50	< 5.00
N#CC(C#N)=Cc1ccc([N+](=O)[O-])c(O)c1	Casein kinase I isoform alpha (CSNK1A1, Homo sapiens, UniProt P48729)	binding		SPR		pKd	< 4.30
O=C1c2ccccc2C(c2ccccc2F)C(=O)N1O (centres unmarked)	Ribonuclease H1	enzyme activity	inhibitor			pIC50	5.33
CCCCC/C=C\[C@H](C)/C=C\C/C=C\Cc1ccccc1CCCC(=O)OC(CO)CO	CNR2	β-arrestin recruitment	agonist			pEC50	5.38
CC[C@H](C)[C@@H](C(=O)N1CCC[C@H]1c1nccs1)N(C)C(=O)[C@H](CC(C)C)N(C)C(=O)[C@H](Cc1ccc(OC)cc1)N(C)C(=O)/C=C(\C)OC	CNR2	β-arrestin recruitment	antagonist			pIC50	4.75
